Laboratory results taken from publication PMC8359148 (ACS Omega, 2021).

Key:
[1] = test system: chloroquine-resistant P. falciparum Dd2 parasites; assay: SYBR Green I dose–response assay against Dd2 parasites; format: cell-based; settings: Plasmodium falciparum, DD2, read-out: EC50 Dd2, chloroquine-resistant P. falciparum Dd2, three or more independent experiments
Outline: (§1)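 Dose–response EC50 values, each from three or more independent experiments. Dd2 and 3D7 runs use chloroquine as comparator. The selectivity index is calculated as HepG2 EC50 divided by Dd2 EC50.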

[2] = test system: wild-type P. falciparum 3D7 cells; assay: dose–response assay against 3D7 cells; format: cell-based; settings: Plasmodium falciparum, 3D7, read-out: EC50 3D7
Outline: as §1

[3] = test system: HepG2 (liver hepatocellular carcinoma) cells; assay: HepG2; format: cell-based, human; settings: for selectivity index (SI): HepG2 EC50/EC50 Dd2 cells; for EC50: Homo sapiens, HepG2, read-out: EC50 HepG2
Outline: as §1

| SMILES | EC50 [1] | EC50 [2] | selectivity index (SI) [3] | EC50 [3] |
| --- | --- | --- | --- | --- |
| CCN(CC)CCCC(C)Nc1ccnc2cc(Cl)ccc12 (centres unmarked) [Chloroquine, reference compound] | 190 nM | 17 nM | – | – |
| CC[C@]12CCCN3CCc4c(n(c5ccccc45)[C@@](O)(C(=O)OC)C1)[C@@H]32 [Compound 1, Vincamine, reference compound] | > 50000 nM | > 50000 nM | – | – |
| CC[C@@]12C=C(C(=O)OC)n3c(c(c4ccccc43)CCNCCC1)[C@@H]2c1ccc(O)cc1 [Compound 18, Methyl (11S,19S)-11-ethyl-19-(4-hydroxyphenyl)-8,15-diazatetracyclo[9.6.2.0^2,7.0^8,18]nonadeca-1(18),2(7),3,5,9-pentaene-9-carboxylate] | 10800 ± 2930 nM | – | – | – |
| CC[C@@]12C=C(C(=O)OC)n3c(c(c4ccccc43)CCN(/C=C/C(=O)OC)CCC1)[C@@H]2c1ccc(OC(C)=O)cc1 [Compound 19, Methyl (11S,19S)-19-[4-(acetyloxy)phenyl]-11-ethyl-15-[(1E)-3-methoxy-3-oxoprop-1-en-1-yl]-8,15-diazatetracyclo[9.6.2.0^2,7.0^8,18]nonadeca-1(18),2(7),3,5,9-pentaene-9-carboxylate] | 6110 ± 1560 nM | – | – | – |
| CC[C@@]12C=C(C(=O)OC)n3c(c(c4ccccc43)CCN(C(C)=O)CCC1)[C@@H]2c1ccc(O)cc1 [Compound 20, methyl (11S,19S)-15-acetyl-11-ethyl-19-(4-hydroxyphenyl)-8,15-diazatetracyclo[9.6.2.0^2,7.0^8,18]nonadeca-1(18),2(7),3,5,9-pentaene-9-carboxylate] | > 20000 nM | 12000 ± 3400 nM | – | – |
| CC[C@@]12C=C(C(=O)OC)n3c(c(c4ccccc43)CCN(C(=O)c3ccc(OC)nc3)CCC1)[C@@H]2c1ccc(O)cc1 [Compound 21, methyl (11S,19S)-11-ethyl-19-(4-hydroxyphenyl)-15-(6-methoxypyridine-3-carbonyl)-8,15-diazatetracyclo[9.6.2.0^2,7.0^8,18]nonadeca-1(18),2(7),3,5,9-pentaene-9-carboxylate] | 630 ± 120 nM | 1330 ± 180 nM | – | – |
| CC[C@@]12C=C(C(=O)OC)n3c(c(c4ccccc43)CCN(C(=O)COCCOCCOC)CCC1)[C@@H]2c1ccc(O)cc1 [Compound 22, methyl (11S,19S)-11-ethyl-19-(4-hydroxyphenyl)-15-{2-[2-(2-methoxyethoxy)ethoxy]acetyl}-8,15-diazatetracyclo[9.6.2.0^2,7.0^8,18]nonadeca-1(18),2(7),3,5,9-pentaene-9-carboxylate] | 4100 ± 550 nM | – | – | – |
| CC[C@@]12C=C(C(=O)OC)n3c(c(c4ccccc43)CCN(C(=O)C3CCCCC3)CCC1)[C@@H]2c1ccc(O)cc1 [Compound 23, methyl (11S,19S)-15-cyclohexanecarbonyl-11-ethyl-19-(4-hydroxyphenyl)-8,15-diazatetracyclo[9.6.2.0^2,7.0^8,18]nonadeca-1(18),2(7),3,5,9-pentaene-9-carboxylate] | 2530 ± 340 nM | – | – | – |
| CC[C@@]12C=C(C(=O)OC)n3c(c(c4ccccc43)CCN(C(=O)c3ccc(C(F)(F)F)cc3)CCC1)[C@@H]2c1ccc(O)cc1 [Compound 24, methyl (11S,19S)-11-ethyl-19-(4-hydroxyphenyl)-15-[4-(trifluoromethyl)benzoyl]-8,15-diazatetracyclo[9.6.2.0^2,7.0^8,18]nonadeca-1(18),2(7),3,5,9-pentaene-9-carboxylate] | 1540 ± 4 nM | – | – | – |
| CC[C@@]12C=C(C(=O)OC)n3c(c(c4ccccc43)CCN(C(=O)c3cccnc3)CCC1)[C@@H]2c1ccc(O)cc1 [Compound 25, methyl (11S,19S)-11-ethyl-19-(4-hydroxyphenyl)-15-(pyridine-3-carbonyl)-8,15-diazatetracyclo[9.6.2.0^2,7.0^8,18]nonadeca-1(18),2(7),3,5,9-pentaene-9-carboxylate] | 550 ± 70 nM | 2250 ± 400 nM | >45 | > 25000 nM |
| CC[C@@]12C=C(C(=O)OC)n3c(c(c4ccccc43)CCN(C(=O)c3ccco3)CCC1)[C@@H]2c1ccc(O)cc1 [Compound 26, methyl (11S,19S)-11-ethyl-15-(furan-2-carbonyl)-19-(4-hydroxyphenyl)-8,15-diazatetracyclo[9.6.2.0^2,7.0^8,18]nonadeca-1(18),2(7),3,5,9-pentaene-9-carboxylate] | 2480 ± 330 nM | 1800 ± 360 nM | >10 | > 25000 nM |
| CC[C@@]12C=C(C(=O)OC)n3c(c(c4ccccc43)CCN(C(=O)c3cncnc3)CCC1)[C@@H]2c1ccc(O)cc1 [Compound 27, methyl (11S,19S)-11-ethyl-19-(4-hydroxyphenyl)-15-(pyrimidine-5-carbonyl)-8,15-diazatetracyclo[9.6.2.0^2,7.0^8,18]nonadeca-1(18),2(7),3,5,9-pentaene-9-carboxylate] | 730 ± 110 nM | 1990 ± 300 nM | >34 | > 25000 nM |
| CC[C@@]12C=C(C(=O)OC)n3c(c(c4ccccc43)CCN(C(=O)c3ccno3)CCC1)[C@@H]2c1ccc(O)cc1 [Compound 28, methyl (11S,19S)-11-ethyl-19-(4-hydroxyphenyl)-15-(1,2-oxazole-5-carbonyl)-8,15-diazatetracyclo[9.6.2.0^2,7.0^8,18]nonadeca-1(18),2(7),3,5,9-pentaene-9-carboxylate] | 2140 ± 360 nM | 970 ± 30 nM | >11 | > 25000 nM |
| CC[C@@]12C=C(C(=O)OC)n3c(c(c4ccccc43)CCN(C(=O)c3ccc[nH]3)CCC1)[C@@H]2c1ccc(O)cc1 [Compound 29, methyl (11S,19S)-11-ethyl-19-(4-hydroxyphenyl)-15-(1H-pyrrole-2-carbonyl)-8,15-diazatetracyclo[9.6.2.0^2,7.0^8,18]nonadeca-1(18),2(7),3,5,9-pentaene-9-carboxylate] | 2980 ± 400 nM | 3180 ± 70 nM | – | – |
| CC[C@@]12C=C(C(=O)OC)n3c(c(c4ccccc43)CCN(C(=O)c3ccncc3)CCC1)[C@@H]2c1ccc(O)cc1 [Compound 31, methyl (11S,19S)-11-ethyl-19-(4-hydroxyphenyl)-15-(pyridine-4-carbonyl)-8,15-diazatetracyclo[9.6.2.0^2,7.0^8,18]nonadeca-1(18),2(7),3,5,9-pentaene-9-carboxylate] | 5900 ± 260 nM | – | – | – |
| CC[C@@]12C=C(C(=O)OC)n3c(c(c4ccccc43)CCN(C(=O)c3cncc(Cl)c3)CCC1)[C@@H]2c1ccc(O)cc1 [Compound 32, methyl (11S,19S)-15-(5-chloropyridine-3-carbonyl)-11-ethyl-19-(4-hydroxyphenyl)-8,15-diazatetracyclo[9.6.2.0^2,7.0^8,18]nonadeca-1(18),2(7),3,5,9-pentaene-9-carboxylate] | 490 ± 100 nM | 2220 ± 340 nM | >51 | > 25000 nM |
| CC[C@@]12C=C(C(=O)OC)n3c(c(c4ccccc43)CCN(C(=O)c3ccccc3)CCC1)[C@@H]2c1ccc(O)cc1 [Compound 34, methyl (11S,19S)-15-benzoyl-11-ethyl-19-(4-hydroxyphenyl)-8,15-diazatetracyclo[9.6.2.0^2,7.0^8,18]nonadeca-1(18),2(7),3,5,9-pentaene-9-carboxylate] | 2950 ± 1140 nM | 6600 ± 1060 nM | – | – |
